According to ChEMBL document CHEMBL4033676, “Design, synthesis and biological evaluation of 3,4-dihydro-2(1H)-quinoline-O-alkylamine derivatives as new multipotent cholinesterase/monoamine oxidase inhibitors for the treatment of Alzheimer's disease” (Bioorg Med Chem, 2017):

Assays:
[1] = organism: Homo sapiens; assay: Selectivity index, ratio of IC50 for recombinant human MAO-B to IC50 for recombinant human MAO-A
[2] = molecular target: T1, Acetylcholinesterase (Rattus norvegicus, UniProt P37136)
T1 sequence (P37136 whole entry): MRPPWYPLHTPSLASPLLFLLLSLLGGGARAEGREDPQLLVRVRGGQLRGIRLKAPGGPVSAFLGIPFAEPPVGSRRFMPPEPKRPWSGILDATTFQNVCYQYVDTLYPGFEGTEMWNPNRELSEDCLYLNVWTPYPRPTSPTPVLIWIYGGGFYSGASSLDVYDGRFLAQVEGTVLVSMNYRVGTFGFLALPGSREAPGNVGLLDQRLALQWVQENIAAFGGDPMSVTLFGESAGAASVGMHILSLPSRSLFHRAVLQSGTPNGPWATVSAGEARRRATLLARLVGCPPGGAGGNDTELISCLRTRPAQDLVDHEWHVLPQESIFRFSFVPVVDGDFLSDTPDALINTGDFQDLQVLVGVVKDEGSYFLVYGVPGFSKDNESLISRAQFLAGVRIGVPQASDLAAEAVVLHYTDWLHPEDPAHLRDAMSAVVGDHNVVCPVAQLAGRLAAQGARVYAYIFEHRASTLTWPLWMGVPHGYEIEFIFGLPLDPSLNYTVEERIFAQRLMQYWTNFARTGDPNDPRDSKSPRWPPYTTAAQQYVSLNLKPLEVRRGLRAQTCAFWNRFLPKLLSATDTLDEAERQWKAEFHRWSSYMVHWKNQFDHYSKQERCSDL

[3] = Selectivity index, ratio of IC50 for equine serum BuChE to IC50 for electric eel AChE
[4] = organism: Rattus norvegicus; assay: Selectivity index, ratio of IC50 for rat serum BuChE to IC50 for 5% rat cortex homogenate AChE
[5] = molecular target: Acetylcholinesterase (Electrophorus electricus, UniProt O42275); assay: Inhibition of electric eel AChE using acetylthiocholine chloride as substrate after 15 mins by Ellman's method
[6] = molecular target: T2, Amine oxidase [flavin-containing] A (Homo sapiens, UniProt P21397); assay: Inhibition of recombinant human MAO-A expressed in baculovirus infected BTI insect cells using kynuramine as substrate after 30 mins by fluorescence assay
T2 sequence (P21397 whole entry): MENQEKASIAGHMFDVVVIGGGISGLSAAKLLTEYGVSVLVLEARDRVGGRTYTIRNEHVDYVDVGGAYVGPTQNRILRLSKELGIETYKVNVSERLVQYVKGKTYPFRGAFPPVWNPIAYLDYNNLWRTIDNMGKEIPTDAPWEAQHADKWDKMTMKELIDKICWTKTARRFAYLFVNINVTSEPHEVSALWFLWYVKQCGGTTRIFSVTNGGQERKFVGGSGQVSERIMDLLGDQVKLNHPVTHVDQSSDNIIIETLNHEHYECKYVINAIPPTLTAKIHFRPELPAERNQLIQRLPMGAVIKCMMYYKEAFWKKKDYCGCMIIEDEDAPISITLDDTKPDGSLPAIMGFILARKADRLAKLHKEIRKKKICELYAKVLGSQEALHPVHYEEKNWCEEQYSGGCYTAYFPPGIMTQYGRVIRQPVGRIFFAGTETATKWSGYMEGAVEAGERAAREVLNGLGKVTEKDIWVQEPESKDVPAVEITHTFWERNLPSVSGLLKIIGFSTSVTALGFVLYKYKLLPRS

[7] = molecular target: Cholinesterase (Equus caballus, UniProt P81908); assay: Inhibition of equine serum BuChE using butyrylthiocholine chloride as substrate after 15 mins by Ellman's method
Outline: (§1)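 Ellman assay. Equine serum or rat serum BuChE pre-incubated with test compound at various concentrations (DMSO <1%) in 0.1 M phosphate buffer pH 8.0 for 15 min at 37°C. DTNB (0.2%) added, absorbance read at 412 nm. Inhibition % = (1−Ai/Ac)×100. IC50 is the mean of three independent experiments, each run in triplicate.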

[8] = molecular target: T3, Amine oxidase [flavin-containing] B (Homo sapiens, UniProt P27338); assay: biochemical; type: cell-based
T3 sequence (P27338 whole entry): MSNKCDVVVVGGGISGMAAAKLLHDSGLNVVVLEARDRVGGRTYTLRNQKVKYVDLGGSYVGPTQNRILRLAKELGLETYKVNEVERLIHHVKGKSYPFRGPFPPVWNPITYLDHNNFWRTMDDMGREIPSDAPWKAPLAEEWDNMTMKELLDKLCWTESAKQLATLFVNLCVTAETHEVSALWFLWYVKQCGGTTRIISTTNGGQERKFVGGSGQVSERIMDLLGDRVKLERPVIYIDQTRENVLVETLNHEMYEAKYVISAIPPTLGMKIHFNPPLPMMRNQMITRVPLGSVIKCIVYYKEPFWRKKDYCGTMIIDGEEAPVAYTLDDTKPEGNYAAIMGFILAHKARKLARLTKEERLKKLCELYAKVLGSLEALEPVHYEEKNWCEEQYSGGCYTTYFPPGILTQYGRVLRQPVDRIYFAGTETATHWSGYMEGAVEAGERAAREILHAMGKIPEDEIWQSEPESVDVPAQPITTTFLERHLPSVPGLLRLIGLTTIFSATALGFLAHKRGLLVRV

[9] = Inhibition of rat serum BuChE using butyrylthiocholine chloride as substrate after 15 mins by Ellman's method; outline: as §1

Chain of Cholinesterase (P81908 whole entry): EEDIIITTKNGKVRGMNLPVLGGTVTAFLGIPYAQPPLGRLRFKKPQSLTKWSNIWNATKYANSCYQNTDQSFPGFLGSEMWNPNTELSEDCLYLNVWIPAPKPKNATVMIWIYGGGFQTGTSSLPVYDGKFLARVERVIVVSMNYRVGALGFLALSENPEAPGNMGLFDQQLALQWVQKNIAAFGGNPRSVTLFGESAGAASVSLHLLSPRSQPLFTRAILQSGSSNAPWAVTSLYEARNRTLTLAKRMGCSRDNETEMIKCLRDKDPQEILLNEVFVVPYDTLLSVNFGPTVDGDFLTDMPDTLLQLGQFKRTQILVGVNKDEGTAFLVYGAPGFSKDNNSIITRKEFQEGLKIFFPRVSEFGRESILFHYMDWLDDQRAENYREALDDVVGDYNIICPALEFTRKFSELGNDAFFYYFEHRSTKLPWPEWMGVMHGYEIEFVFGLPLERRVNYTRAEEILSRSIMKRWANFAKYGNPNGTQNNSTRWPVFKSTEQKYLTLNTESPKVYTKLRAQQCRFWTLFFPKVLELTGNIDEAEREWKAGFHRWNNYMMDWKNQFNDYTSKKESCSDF
Chain of Acetylcholinesterase (Electrophorus electricus, UniProt O42275) (O42275 whole entry): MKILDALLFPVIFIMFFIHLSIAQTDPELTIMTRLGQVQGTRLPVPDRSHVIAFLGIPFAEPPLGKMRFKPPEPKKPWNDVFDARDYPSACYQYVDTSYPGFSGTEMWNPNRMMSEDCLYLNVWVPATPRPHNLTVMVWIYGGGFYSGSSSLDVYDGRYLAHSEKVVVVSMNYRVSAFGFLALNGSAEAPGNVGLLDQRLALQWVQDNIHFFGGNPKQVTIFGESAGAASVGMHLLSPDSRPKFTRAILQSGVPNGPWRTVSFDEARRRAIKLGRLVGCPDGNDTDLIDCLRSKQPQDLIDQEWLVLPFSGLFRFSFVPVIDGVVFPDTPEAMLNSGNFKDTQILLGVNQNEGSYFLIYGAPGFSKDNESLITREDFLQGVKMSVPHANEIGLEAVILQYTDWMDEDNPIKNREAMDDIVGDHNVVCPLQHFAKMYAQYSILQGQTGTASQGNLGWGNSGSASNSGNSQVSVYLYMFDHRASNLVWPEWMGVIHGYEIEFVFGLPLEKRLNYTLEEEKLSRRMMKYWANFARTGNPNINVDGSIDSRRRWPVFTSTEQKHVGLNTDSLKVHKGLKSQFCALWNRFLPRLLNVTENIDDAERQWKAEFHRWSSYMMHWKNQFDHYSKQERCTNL

| Structure (SMILES) | Ratio IC50 [1] | IC50 [2] | Ratio IC50 [3] | Ratio IC50 [4] | IC50 [5] | IC50 [6] | IC50 [7] | IC50 [8] | IC50 [9] |
| --- | --- | --- | --- | --- | --- | --- | --- | --- | --- |
| O=C1CCc2ccc(OCCCCN3CCc4ccccc4C3)cc2N1 | 1.4 | 18.2 µM | 0.4 | 0.7 | 10.1 µM | 4.9 µM | 3.8 µM | 6.9 µM | 12.4 µM |
| O=C1CCc2ccc(OCCCCCCN3CCCCC3)cc2N1 | 3.4 | 6 µM | 0.8 | 4.5 | 17.8 µM | 9.4 µM | 14.1 µM | 31.7 µM | 27.2 µM |
| CCN(CC)CCCOc1ccc2c(c1)NC(=O)CC2 | 2.2 | 19.2 µM | 2.7 | 1.1 | 11.2 µM | 8.4 µM | 29.7 µM | 18.6 µM | 20.5 µM |
| O=C1CCc2ccc(OCCCCCN3CCN(Cc4ccccc4)CC3)cc2N1 | 2.7 | 15.7 µM | 1.3 | 1.9 | 10 µM | 2.4 µM | 12.7 µM | 6.5 µM | 29.6 µM |
| CC(C)N1CCN(CCCCCOc2ccc3c(c2)NC(=O)CC3)CC1 | 1 | 3.2 µM | 3.5 | 0.9 | 0.9 µM | 8.2 µM | 3.2 µM | 8.1 µM | 2.7 µM |
| O=C1CCc2ccc(OCCCCN3CCCCC3)cc2N1 | 0.7 | 11.6 µM | 1.3 | 2 | 11.8 µM | 9.5 µM | 15.7 µM | 6.4 µM | 22.8 µM |
| O=C1CCc2ccc(OCCCN3CCN(Cc4ccccc4)CC3)cc2N1 | 3.3 | 12.6 µM | 14.9 | 2.7 | 1.3 µM | 6.6 µM | 19.4 µM | 21.8 µM | 34.2 µM |
| O=C1CCc2ccc(OCCCCN3CCN(Cc4ccccc4)CC3)cc2N1 | 1.3 | 13.7 µM | 1.8 | 2.3 | 6 µM | 7.4 µM | 10.7 µM | 9.4 µM | 31.6 µM |
| C#CCN(CCCCCOc1ccc2c(c1)NC(=O)CC2)Cc1ccccc1 | 0.9 | 14.3 µM | 0.4 | 2.1 | 19.4 µM | 8.9 µM | 7 µM | 8.3 µM | 29.6 µM |
| O=C1CCc2ccc(OCCCCCCN3CCCC3)cc2N1 | 2.8 | 3.4 µM | 0.33 | 2.5 | 2.6 µM | 1.3 µM | 0.87 µM | 3.5 µM | 8.5 µM |
| O=C1CCc2ccc(OCCCCCCN3CCC(N4CCCC4)CC3)cc2N1 | 3 | 12.3 µM | 6.2 | 1.6 | 5.3 µM | 6.2 µM | 32.7 µM | 18.3 µM | 20.2 µM |
| COc1cc2c(cc1OC)C(=O)C(CC1CCN(Cc3ccccc3)CC1)C2 (stereo not drawn) [DONEPEZIL] |  |  |  |  |  |  |  |  | 4.42 µM |
| O=C1CCc2ccc(OCCCN3CCN(c4ccccn4)CC3)cc2N1 | 17.1 | 20 µM | 1.5 | 2 | 9.6 µM | 1.1 µM | 14.4 µM | 18 µM | 39 µM |
| O=C1CCc2ccc(OCCCN3CCc4ccccc4C3)cc2N1 | 2.2 | 15.5 µM | 0.4 | 0.8 | 13.3 µM | 8.6 µM | 5.5 µM | 18.8 µM | 12.6 µM |
| CCN(CC)CCCCCCOc1ccc2c(c1)NC(=O)CC2 | 1.6 | 41.9 µM | 2.2 | 0.6 | 13.3 µM | 5.4 µM | 29.5 µM | 8.6 µM | 24.3 µM |
| O=C1CCc2ccc(OCCCCCN3CCN(c4ccccn4)CC3)cc2N1 | 1.6 | 28.4 µM | 0.4 | 1.6 | 15.6 µM | 13 µM | 6.2 µM | 20.3 µM | 44.6 µM |
| O=C1CCc2ccc(OCCCCCCN3CCN(c4ccccn4)CC3)cc2N1 | 2 | 34.1 µM | 0.2 | 1.4 | 19.1 µM | 5.6 µM | 4.1 µM | 11.3 µM | 48.2 µM |
| CC(C)N1CCN(CCCCCCOc2ccc3c(c2)NC(=O)CC3)CC1 | 3.7 | 2.43 µM | 2.7 | 0.7 | 0.76 µM | 6.8 µM | 2 µM | 24.9 µM | 1.8 µM |
| O=C1CCc2ccc(OCCCN3CCCCC3)cc2N1 | 0.5 | 16.5 µM | 3.2 | 1.4 | 12.2 µM | 13.1 µM | 39 µM | 6.2 µM | 22.9 µM |
| O=C1CCc2ccc(OCCCCCN3CCCCC3)cc2N1 | 2 | 8.4 µM | 2.6 | 3.8 | 12.8 µM | 8.4 µM | 32.8 µM | 17 µM | 31.4 µM |
| CC(C)N1CCN(CCCCOc2ccc3c(c2)NC(=O)CC3)CC1 | 0.5 | 3.6 µM | 4.4 | 1 | 1 µM | 14.3 µM | 4.5 µM | 7.6 µM | 3.7 µM |
| C#CCN(CCCCOc1ccc2c(c1)NC(=O)CC2)Cc1ccccc1 | 1 | 23.3 µM | 0.9 | 1.4 | 21.4 µM | 9.3 µM | 19.1 µM | 9.1 µM | 32.1 µM |
| CCN(CC)CCCCCOc1ccc2c(c1)NC(=O)CC2 | 0.7 | 34.1 µM | 2.7 | 0.4 | 8.2 µM | 11.4 µM | 21.9 µM | 8.5 µM | 14.7 µM |
| C#CCN(CCCCCCOc1ccc2c(c1)NC(=O)CC2)Cc1ccccc1 | 3.8 | 13 µM | 0.2 | 1.9 | 13.7 µM | 1 µM | 2.4 µM | 3.8 µM | 24.5 µM |
